Columns and labels:
Type in all cases: functional
Botrytis fabae = experiment: Antifungal activity against Botrytis fabae at 2 mg/ml after 7 days by agar diffusion assay; settings: 168 h, read-out: DIZ
How it was run: (§1)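 Fungus grown on potato dextrose agar with test compound in DMSO, DMSO-only control plate for each organism. Plates incubated seven days in three replicate plates per compound. Activity read as inhibition zone diameter.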

Klebsiella pneumoniae = experiment: Antimicrobial activity against Klebsiella pneumoniae at 2 mg/ml after 24 hrs by agar diffusion assay; settings: read-out: DIZ
How it was run: (§2)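 Bacterial strain grown on nutrient agar with test compound in DMSO, DMSO-only control plate for each organism, ampicillin 2 mg/ml as reference. Plates incubated 24 h in three replicate plates per compound. Activity read as inhibition zone diameter.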

Bacillus thuringiensis = experiment: Antibacterial activity against Bacillus thuringiensis at 2 mg/ml after 24 hrs by agar diffusion assay; settings: read-out: DIZ; how it was run: as §2
Fusarium oxysporum = experiment: Antifungal activity against Fusarium oxysporum at 2 mg/ml after 7 days by agar diffusion assay; settings: 168 h, read-out: DIZ; how it was run: as §1

Row | Compound | zone of inhibition at 2000 µg/mL (Botrytis fabae) | zone of inhibition at 2000 µg/mL (Klebsiella pneumoniae) | zone of inhibition at 2000 µg/mL (Bacillus thuringiensis) | zone of inhibition at 2000 µg/mL (Fusarium oxysporum)
1 | CC(=O)c1nnc2c(C(=O)Nc3sc4c(c3C(N)=O)CCCC4)c(Nc3ccccc3)nn2c1C | 18 mm | 12 mm | – | –
2 | Cc1cc(C)n2nc(Nc3ccccc3)c(C(=O)Nc3sc4c(c3C(N)=O)CCCC4)c2n1 | 15 mm | 17 mm | 15 mm | 13 mm
3 | NC(=O)c1c(NC(=O)c2c(Nc3ccccc3)nn3c4c(cnc23)CCc2ccccc2-4)sc2c1CCCC2 | – | 17 mm | 15 mm | 17 mm
4 | Cc1ccc(N/N=C2/C(=O)S/C(=C(\C#N)C(=O)Nc3sc4c(c3C(N)=O)CCCC4)N2c2ccccc2)cc1 | 18 mm | 19 mm | 22 mm | 16 mm
5 | Cc1nn(-c2ccccc2)c2c1cnc1c(C(=O)Nc3sc4c(c3C(N)=O)CCCC4)c(Nc3ccccc3)nn12 | 16 mm | 18 mm | 16 mm | 14 mm
6 | NC(=O)c1c(NC(=O)c2cn[nH]c2N)sc2c1CCCC2 | 16 mm | 20 mm | 17 mm | 12 mm
7 | Cc1ccc(C)n1-c1[nH]nc(Nc2ccccc2)c1C(=O)Nc1sc2c(c1C(N)=O)CCCC2 | 18 mm | 22 mm | 18 mm | 14 mm
8 | NC(=O)c1c(NC(=O)c2c(Nc3ccccc3)nn3c(-c4ccccc4)ccnc23)sc2c1CCCC2 | 15 mm | 19 mm | 15 mm | 19 mm
9 | COc1ccc(/C=c2\c(=O)s/c(=C(\C#N)C(=O)Nc3sc4c(c3C(N)=O)CCCC4)n2-c2ccccc2)cc1 | 13 mm | 23 mm | 20 mm | 15 mm
10 | Cc1cc(C)c2c(n1)nn1c(N)c(C(=O)Nc3sc4c(c3C(N)=O)CCCC4)nnc21 | 13 mm | 18 mm | 16 mm | 13 mm
11 | NC(=O)c1c(NC(=O)c2c(Nc3ccccc3)n[nH]c2N)sc2c1CCCC2 | – | 22 mm | 24 mm | 14 mm
12 | N#Cc1nnc2c(C(=O)Nc3sc4c(c3C(N)=O)CCCC4)c(Nc3ccccc3)nn2c1N | 16 mm | 18 mm | 16 mm | –
13 | N#C/C(C(=O)Nc1sc2c(c1C(N)=O)CCCC2)=C1\SC(=O)CN1c1ccccc1 | 12 mm | 19 mm | 21 mm | 16 mm
14 | CC1(C)S[C@@H]2[C@H](NC(=O)[C@H](N)c3ccccc3)C(=O)N2[C@H]1C(=O)O [AMPICILLIN] | 15 mm | 20 mm | 17 mm | 17 mm

— ChEMBL document CHEMBL1157023, “Synthesis and antimicrobial activities of some new thiazole and pyrazole derivatives based on 4,5,6,7-tetrahydrobenzothiophene moiety” (2010)
